Data on 13 compounds can be found in PubChem BioAssay.

The source made the active and inactive calls.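 Rule for the calls, unless noted: active = viability loss from added drug above about 55%, and viability with drug at most 40%, in both replicates (limit read from the data, passing the limit was not always enough); inconclusive = both conditions met in only one replicate; inactive = neither replicate meets both conditions.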

Assay [1] is described as follows: SK-BR-3 cell growth inhibitors, pilot screen, 24 h, human (AID 572;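 active = viability at or below 10% of carrier control in both of two separate runs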;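 note: compound exposure lasted between 18 and 24 h rather than exactly 24 h; 100% = carrier-treated control wells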). The note with it: SK-BR-3 viability, CellTiter-Glo luminescence, at 10 µM, stronger effect = lower value. For orientation: Cellular ATP, detected with luciferase, serves as a proxy for viable cell number.
Assay [2] in a line: HUVEC growth inhibition – cell-based, human, primary screen (AID 575;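 active = viability at or below 30% in both replicate assays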;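 note: 100% = median of untreated cell wells with 0.1% DMSO on each plate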). The conditions noted are these: HUVEC proliferation, CellTiter-Glo luminescence, 72 h; at 10 µM; stronger effect = lower value. An outline of the steps: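 Test system: primary human umbilical vein endothelial cells. Quantity: 1250 cells/well. Compound: single 10 µM dose, 0.1% DMSO, from 5x medium stock. Timing: 72 h treatment at 37 °C. Detection: ATP-based CellTiter-Glo luminescent read. Benchmarks: vehicle and MePR control wells. Format: 384-well plates coated with collagen.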

Assay [3] in a line: growth inhibitors of H69AR lung tumor, primary screen, human, duplicate replicates (AID 580;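 active = viability at or under a set limit in both replicates, limit being median viability minus 3 SD, cut at about 48% in these data, passing the limit was not always enough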;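 note: 100% = mean luminescence of untreated wells and 0% = no signal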). The note with it: H69AR lung tumor cells viability, ATP luminescence, 72 h; at 10 µM; stronger effect = lower value.
Assay [4] is described as follows: reversal of MRP1-mediated doxorubicin resistance, pilot screen, H69AR cells, doxorubicin co-treatment (AID 601). The conditions noted are these: CellTiter-Glo, 72 h, at 10 µM; for differential viability (reversal): stronger effect = higher value.
Assay [5] in a line: 384-well plate pilot, post-Golgi transport modulator project, inhibition of yeast transport mutant growth (AID 636; in the data active = inhibition above about 31%). The conditions noted are these: absorbance 615 nm, about 18 h, stronger effect = higher value.
Assay [6] can be described thus: growth suppression of yeast trafficking mutant, preliminary HTS, modulators of trafficking downstream of Golgi apparatus project, 1536-format plate, OD 615 nm (AID 637; in the data active = inhibition above about 30%). The note with it: yeast transport mutant growth, absorbance 615 nm, 18 h; stronger effect = higher value.
The mark [7] stands for this setting: H69AR cells + 2 uM doxorubicin, measured here: viability with 2 uM doxorubicin, stronger effect = lower value.
Setting [8] is: H69AR cells, compound alone cytotoxicity.

The term viability denotes a read-out of living cells in per cent, often relative to untreated cells. The term inhibition denotes the relative decrease from the control value, in per cent. Regarding `Cn1c(Cl)cnc1C1CC(=O)c2cc(Cl)ccc2O1` (centres undefined), the viability was 112% (inactive) in assay [1]; 15.5% (active) in assay [2]; 2.09% (active) in assay [3]; 2.04% in assay [4] (setting [7]); 2.09% in assay [4] (setting [8]). For the same compound, in assay [4] (H69AR cells + 2 uM doxorubicin), the differential viability (reversal) is 0.045% (inactive). The inhibition was -4.46% (inactive) in assay [5] and 3.64% (inactive) in assay [6].

For the compound `Cc1cnc(C(=O)NCCc2ccc(S(=O)(=O)NC(=O)NC3CCCCC3)cc2)cn1`, the viability is 94% (inactive) in assay [1]; 94.9% (inactive) in assay [2]; 89.3% (inactive) in assay [3]; 106% in assay [4] (setting [7]); 89.3% in assay [4] (setting [8]). Further, the differential viability (reversal) in assay [4] (H69AR cells + 2 uM doxorubicin) was -16.6% (inactive). Moreover, the values for the inhibition in assay [5] and in assay [6] were 1.04% (inactive) and 2% (inactive), respectively.

Consider `O=C1c2ccccc2NC2CCCCCN12` (centres undefined), for which the viability was 108% (inactive) in assay [1]; 92.9% (inactive) in assay [2]; 100% (inactive) in assay [3]; 89.8% in assay [4] (setting [7]); 100% in assay [4] (setting [8]). In addition, the differential viability (reversal) in assay [4] (H69AR cells + 2 uM doxorubicin) was 10.3% (inactive). Also, the inhibition in assay [5] is -2.34% (inactive); in assay [6] it was 1.48% (inactive).

In the case of `CC(C)N(Cc1nc(-c2ccccc2)no1)C(=O)CCCN1C(=O)c2ccccc2C1=O`, the viability is 104% (inactive) in assay [1]; 112% (inactive) in assay [2]; 97.9% (inactive) in assay [3]; 82.2% in assay [4] (setting [7]); 97.9% in assay [4] (setting [8]). Also, the differential viability (reversal) in assay [4] (H69AR cells + 2 uM doxorubicin) was 15.7% (inactive). Further, the inhibition in assay [5] was -3.12% (inactive); in assay [6] it was 0.98% (inactive).

Regarding `CC1(C)CC(=O)C(CC(=O)NC(=O)NCc2ccccc2)=C(O)C1`, the viability in assay [1] was 114% (inactive); in assay [2] it was 81.9% (inactive); in assay [3] it was 105% (inactive); in assay [4] (setting [7]) it was 94.7%; in assay [4] (setting [8]), 105%. In addition, the differential viability (reversal) in assay [4] (H69AR cells + 2 uM doxorubicin) was 9.89% (inactive). Besides, the inhibition in assay [5] is -4.52% (inactive); in assay [6], -10% (inactive).

Consider `Cc1ccc2nc(NC(=O)C3CCCN(S(=O)(=O)c4cccc5nonc45)C3)sc2c1` (centres undefined), for which the viability in assay [1] is 97.5% (inactive); in assay [2] it was 71.6% (inactive); in assay [3] it was 76% (inactive); in assay [4] (setting [7]), 90.8%; in assay [4] (setting [8]), 76%. Besides, the differential viability (reversal) in assay [4] (H69AR cells + 2 uM doxorubicin) was -14.8% (inactive). Also, the inhibition is -4.34% (inactive) in assay [5] and 1.17% (inactive) in assay [6].

For `O=C(Nc1ccccc1Cl)c1c(F)c(F)c(F)c(F)c1F`, the viability is 106% (inactive) in assay [1]; 106% (inactive) in assay [2]; 90.2% (inactive) in assay [3]; 97.8% in assay [4] (setting [7]); 90.2% in assay [4] (setting [8]). Besides, in assay [4] (H69AR cells + 2 uM doxorubicin), the differential viability (reversal) is -7.56% (inactive). In addition, the inhibition was 3.15% (inactive) in assay [5] and 7.09% (inactive) in assay [6].

As to `C/C(Cl)=C\Cn1c(NCCc2ccccc2)nc2c1c(=O)n(C)c(=O)n2C`, the viability was 86% (inactive) in assay [1]; 78.7% (inactive) in assay [2]; 76% (inactive) in assay [3]; 66.6% in assay [4] (setting [7]); 76% in assay [4] (setting [8]). Besides, in assay [4] (H69AR cells + 2 uM doxorubicin), the differential viability (reversal) was 9.38% (inactive). Also, the inhibition in assay [5] is -7.97% (inactive); in assay [6], 2.17% (inactive).

As for `COc1cccc(S(=O)(=O)Nc2ccc(C(=O)N3CCN(C(=O)c4ccco4)CC3)cc2)c1`, the viability in assay [1] was 85% (inactive); in assay [2], 104% (inactive); in assay [3], 86.3% (inactive); in assay [4] (setting [7]) it was 71.5%; in assay [4] (setting [8]) it was 86.3%. Further, in assay [4] (H69AR cells + 2 uM doxorubicin), the differential viability (reversal) was 14.7% (inactive). Further, the inhibition in assay [5] was -2.19% (inactive); in assay [6], -0.97% (inactive).

Take `Cc1cc(NS(=O)(=O)c2ccc(NC(=O)COc3ccc(Cl)cc3)cc2)no1`: the viability in assay [1] was 100% (inactive); in assay [2], 107% (inactive); in assay [3], 84.1% (inactive); in assay [4] (setting [7]) it was 85.2%; in assay [4] (setting [8]), 84.1%. For the same compound, the differential viability (reversal) in assay [4] (H69AR cells + 2 uM doxorubicin) is -1.13% (inactive). Moreover, the inhibition is -9.32% (inactive) in assay [5] and -5.27% (inactive) in assay [6].

Regarding `O=C(Nc1cccnc1)Nc1ccc(F)c(Cl)c1`, the viability was 82% (inactive) in assay [1]; 86.6% (inactive) in assay [2]; 105% (inactive) in assay [3]; 100% in assay [4] (setting [7]); 105% in assay [4] (setting [8]). The differential viability (reversal) in assay [4] (H69AR cells + 2 uM doxorubicin) is 4.77% (inactive). Besides, the values for the inhibition in assay [5] and in assay [6] were -2.19% (inactive) and 12% (inactive), respectively.

Turning to `CCCC(=O)Nc1cc(-c2nnc(OC)c3ccccc23)ccc1N1CCOCC1`, the viability is 109% (inactive) in assay [1]; 84.6% (inactive) in assay [2]; 94.5% (inactive) in assay [3]; 102% in assay [4] (setting [7]); 94.5% in assay [4] (setting [8]). In assay [4] (H69AR cells + 2 uM doxorubicin), the differential viability (reversal) is -7.97% (inactive). Further, the inhibition in assay [5] is 0.96% (inactive); in assay [6], 3.71% (inactive).

Regarding `Cc1ccc(Cl)cc1N1CCN(C(=O)CN2C(=O)c3cccc4cccc2c34)CC1`, the viability was 94.5% (inactive) in assay [1]; 66.6% (inactive) in assay [2]; 72.1% (inactive) in assay [3]; 76.3% in assay [4] (setting [7]); 72.1% in assay [4] (setting [8]). The differential viability (reversal) in assay [4] (H69AR cells + 2 uM doxorubicin) was -4.18% (inactive). Further, the inhibition is -4.42% (inactive) in assay [5] and 3.65% (inactive) in assay [6].
